Measurements from ChEMBL document CHEMBL3112482, “Nonclassical antifolates, part 5. Benzodiazepine analogs as a new class of DHFR inhibitors: synthesis, antitumor testing and molecular modeling study” (Eur J Med Chem, 2014).

What was measured:
Format in all cases: functional
M14 = assay: Growth inhibition of human M14 cells at 10 uM after 48 hrs; details: M14, 48 h, read-out: GI
In short: (§1)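 Single-dose primary screen in the NCI 60 human tumour cell line panel, run at the NCI facility. The panel covers nine subpanels: leukaemia, non-small cell lung, colon, CNS, melanoma, ovarian, renal, prostate and breast. Read-out was percent growth of treated cells, shown as a mean graph and reported as percent growth inhibition.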

LOX IMVI = assay: Growth inhibition of human LOXIMVI cells at 10 uM after 48 hrs; details: read-out: GI; in short: as §1
BT-549 = assay: Growth inhibition of human BT549 cells at 10 uM after 48 hrs; details: BT-549, 48 h, read-out: GI; in short: as §1
A549 = assay: Growth inhibition of human A549 cells at 10 uM after 48 hrs; details: A549, 48 h, read-out: GI; in short: as §1
[1] = Growth inhibition of human HOP92 cells at 10 uM after 48 hrs; details: HOP-92, 48 h, read-out: GI; in short: as §1
SK-MEL-5 = assay: Growth inhibition of human SK-MEL-5 cells at 10 uM after 48 hrs; details: SK-MEL-5, 48 h, read-out: GI
In short: (§2)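 NCI 60-cell-line disease-oriented human tumor panel, single-dose primary screen at 10 µM. Data given as mean-graph percent growth of treated cells, reported as percent growth inhibition (GI %).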

HCT-116 = assay: Growth inhibition of human HCT116 cells at 10 uM after 48 hrs; details: HCT-116, 48 h, read-out: GI; in short: as §1
Malme-3M = assay: Growth inhibition of human MALME-3M cells at 10 uM after 48 hrs; details: read-out: GI; in short: as §1
HCT-15 = assay: Growth inhibition of human HCT15 cells at 10 uM after 48 hrs; details: HCT-15, 48 h, read-out: GI; in short: as §1
SF-295 = assay: Growth inhibition of human SF295 cells at 10 uM after 48 hrs; details: SF-295, 48 h, read-out: GI; in short: as §2
ACHN = assay: Growth inhibition of human ACHN cells at 10 uM after 48 hrs; details: read-out: GI; in short: as §1
MDA-MB-468 = assay: Growth inhibition of human MDA-MB-468 cells at 10 uM after 48 hrs; details: MDA-MB-468, 48 h, read-out: GI; in short: as §1
RPMI-8226 = assay: Growth inhibition of human RPMI8226 cells at 10 uM after 48 hrs; details: RPMI-8226, 48 h, read-out: GI; in short: as §1
MDA-MB-435 = assay: Growth inhibition of human MDA-MB-435 cells at 10 uM after 48 hrs; details: MDA-MB-435, 48 h, read-out: GI; in short: as §1
A498 = assay: Growth inhibition of human A498 cells at 10 uM after 48 hrs; details: A498, 48 h, read-out: GI; in short: as §1
NCI-H522 = assay: Growth inhibition of human NCI-H522 cells at 10 uM after 48 hrs; details: NCI-H522, 48 h, read-out: GI; in short: as §1
[2] = Growth inhibition of human UACC257 cells at 10 uM after 48 hrs; details: UACC-257, 48 h, read-out: GI; in short: as §2
HOP-62 = assay: Growth inhibition of human HOP62 cells at 10 uM after 48 hrs; details: HOP-62, 48 h, read-out: GI; in short: as §1
COLO 205 = assay: Growth inhibition of human COLO205 cells at 10 uM after 48 hrs; details: COLO 205, 48 h, read-out: GI; in short: as §1
NCI-H460 = assay: Growth inhibition of human NCI-H460 cells at 10 uM after 48 hrs; details: NCI-H460, 48 h, read-out: GI; in short: as §1
U-251 = assay: Growth inhibition of human U251 cells at 10 uM after 48 hrs; details: U-251, 48 h, read-out: GI; in short: as §2
UACC-62 = assay: Growth inhibition of human UACC62 cells at 10 uM after 48 hrs; details: UACC-62, 48 h, read-out: GI; in short: as §2
[3] = Cytotoxicity against human leukemia cells at 10 uM after 48 hrs; details: Leukemia cell
[4] = Cytotoxicity against human colon cancer cells at 10 uM after 48 hrs; details: Cancer cell lines; in short: as §1
[5] = Cytotoxicity against human melanoma cells at 10 uM after 48 hrs; details: Melanoma cell; in short: as §1
[6] = Cytotoxicity against human non-small cell lung cancer cells at 10 uM after 48 hrs; details: Cancer cell lines; in short: as §1
[7] = Cytotoxicity against human renal cancer cells at 10 uM after 48 hrs; details: Cancer cell lines
[8] = Cytotoxicity against human breast cancer cells at 10 uM after 48 hrs; details: Cancer cell lines; in short: as §1
[9] = Cytotoxicity against human CNS cancer cells at 10 uM after 48 hrs; details: Cancer cell lines
[10] = read-out: LC50 (the source's name)

Cc1nc2c(c(-c3ccc(Br)cc3)n1)CCC/C2=C\c1ccc(Br)cc1
inhibition of growth at 10 µM (M14): < 30%
inhibition of growth at 10 µM (LOX IMVI): < 30%
inhibition of growth at 10 µM (BT-549): < 30%
inhibition of growth at 10 µM (A549): < 30%
inhibition of growth at 10 µM [1]: < 30%
inhibition of growth at 10 µM (SK-MEL-5): < 30%
inhibition of growth at 10 µM (HCT-116): 55.8%
inhibition of growth at 10 µM (Malme-3M): < 30%
inhibition of growth at 10 µM (HCT-15): < 30%
inhibition of growth at 10 µM (SF-295): < 30%
inhibition of growth at 10 µM (ACHN): < 30%
inhibition of growth at 10 µM (MDA-MB-468): < 30%
inhibition of growth at 10 µM (RPMI-8226): 73.7%
inhibition of growth at 10 µM (MDA-MB-435): < 30%
inhibition of growth at 10 µM (A498): < 30%
inhibition of growth at 10 µM (NCI-H522): < 30%
inhibition of growth at 10 µM [2]: < 30%
inhibition of growth at 10 µM (HOP-62): < 30%
inhibition of growth at 10 µM (COLO 205): < 30%
inhibition of growth at 10 µM (NCI-H460): < 30%
inhibition of growth at 10 µM (U-251): < 30%
inhibition of growth at 10 µM (UACC-62): < 30%

Nc1nc2c(c(-c3ccc(Br)cc3)n1)CCC/C2=C\c1ccc(Br)cc1
inhibition of growth at 10 µM (M14): 38.1%
inhibition of growth at 10 µM (BT-549): < 30%
inhibition of growth at 10 µM (A549): < 30%
inhibition of growth at 10 µM [1]: < 30%
inhibition of growth at 10 µM (SK-MEL-5): < 30%
inhibition of growth at 10 µM (Malme-3M): < 30%
inhibition of growth at 10 µM (HCT-15): < 30%
inhibition of growth at 10 µM (SF-295): < 30%
inhibition of growth at 10 µM (ACHN): < 30%
inhibition of growth at 10 µM (MDA-MB-468): < 30%
inhibition of growth at 10 µM (MDA-MB-435): 63.2%
inhibition of growth at 10 µM (A498): < 30%
inhibition of growth at 10 µM (NCI-H522): 51.6%
inhibition of growth at 10 µM [2]: < 30%
inhibition of growth at 10 µM (HOP-62): < 30%
inhibition of growth at 10 µM (COLO 205): < 30%
inhibition of growth at 10 µM (NCI-H460): < 30%
inhibition of growth at 10 µM (U-251): 65.2%
inhibition of growth at 10 µM (UACC-62): < 30%

Nc1nc2c(c(-c3ccc(Cl)cc3)n1)CCC/C2=C\c1ccc(Cl)cc1
inhibition of growth at 10 µM (M14): 89%
inhibition of growth at 10 µM (BT-549): < 30%
GI50 [3]: 7.8 µM
LC50 [3]: > 100 µM
TGI [3]: 61.1 µM
inhibition of growth at 10 µM (A549): 33.3%
GI50 [4]: 4 µM
TGI [4]: 12.5 µM
CC50 [4, 10]: 51.3 µM
inhibition of growth at 10 µM [1]: < 30%
inhibition of growth at 10 µM (SK-MEL-5): < 30%
GI50 [5]: 15.4 µM
TGI [5]: 36.5 µM
CC50 [5, 10]: 80 µM
inhibition of growth at 10 µM (Malme-3M): < 30%
inhibition of growth at 10 µM (HCT-15): 41.7%
GI50 [6]: 15.2 µM
TGI [6]: 55.7 µM
CC50 [6, 10]: 88.6 µM
inhibition of growth at 10 µM (SF-295): 32.5%
inhibition of growth at 10 µM (ACHN): < 30%
inhibition of growth at 10 µM (MDA-MB-468): 37.8%
CC50 [7]: 78.4 µM
GI50 [7]: 14.7 µM
TGI [7]: 40.6 µM
inhibition of growth at 10 µM (A498): 45.3%
inhibition of growth at 10 µM (NCI-H522): 81%
GI50 [8]: 23.6 µM
LC50 (concentration killing 50% of cells) [8]: 92.2 µM
TGI [8]: 70.9 µM
inhibition of growth at 10 µM [2]: < 30%
inhibition of growth at 10 µM (HOP-62): < 30%
inhibition of growth at 10 µM (COLO 205): < 30%
inhibition of growth at 10 µM (NCI-H460): < 30%
inhibition of growth at 10 µM (U-251): 86.1%
GI50 [9]: 13.7 µM
TGI [9]: 53.1 µM
CC50 [9, 10]: 91.9 µM
inhibition of growth at 10 µM (UACC-62): < 30%
